pIC50: −log10 of the molar value. Calls of active or inactive are those of the source. No cut-off for these calls is given here.
Key:
Calf thymus DNA [1] = assay: Binding affinity to calf thymus DNA assessed as decrease in fluorescence intensity at 20 uM by fluorescence spectrophotometry; assay type: nucleic-acid assay; details: Bos taurus
Procedure, shortened: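 Fluorescent compound at […] in 1 mL BPE buffer pH 7.1, with or without […] CT-DNA, in a 10 mm quartz cuvette. Excitation at 268, 275 or 285 nm depending on compound; emission spectra scanned.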

[2] = target: DNA topoisomerase 2-alpha (Homo sapiens) (UniProt P11388); assay: Inhibition of human recombinant topoisomerase 2-mediated relaxation of supercoiled […] by agarose gel electrophoresis
Procedure, shortened: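 Supercoiled pUC19 (350 ng) preincubated with compound at […], or etoposide at 20 or 50, before adding 10 units human topoisomerase II; 37 °C for 45 min in cleavage buffer. Stopped with SDS 0.25% plus proteinase K, 30 min at 50 °C. Run on 1% agarose containing ethidium bromide, 2 h at 120 V in TBE.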

L1210 = assay: Cytotoxicity against mouse L1210 cells; assay type: functional, cell-based
Procedure, shortened: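 Mouse leukemia L1210 cells grown in RPMI 1640 with 10% FCS, 2 mM glutamine, penicillin/streptomycin and 10 mM HEPES pH 7.4. Exposed 48 h to nine graded drug concentrations in triplicate. Read by microculture tetrazolium assay. IC50 is the concentration that halves absorbance relative to untreated cells; mean of 3.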

Calf thymus DNA [3] = assay: Binding affinity to calf thymus DNA assessed as decrease in absorbance at 20 uM by UV-visible spectrophotometry; assay type: nucleic-acid assay; details: Bos taurus
Procedure, shortened: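 Compound at […], with or without CT-DNA at […], in 1 mL BPE buffer pH 7.1 in a 10 mm quartz cuvette. Spectra scanned 230–500 nm against a blank holding the same DNA concentration in the same buffer. Drug/DNA ratio 1; DMSO stocks diluted into buffer.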

Calf thymus DNA [4] = assay: Binding affinity to calf thymus DNA assessed as circular dichroism at 50 uM by J810 Jasco spectrophotometer; assay type: nucleic-acid assay; details: Bos taurus
Procedure, shortened: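 CT-DNA deproteinized with SDS and dialyzed against 1 mM sodium cacodylate pH 7.0. Drug at […], with or without […] base pairs CT-DNA, in 1 mL 1 mM sodium cacodylate pH 7.0. CD spectra recorded 500–230 nm at 0.1 nm resolution.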

Calf thymus DNA [5] = assay: Binding affinity to calf thymus DNA assessed as change in melting temperature; assay type: nucleic-acid assay; details: Bos taurus
Procedure, shortened: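 CT-DNA ([…] as printed) in 1 mL BPE buffer pH 7.1 (6 mM Na2HPO4, 2 mM NaH2PO4, 1 mM EDTA), alone or with drug at base pair/drug ratio 1. A260 recorded every min, 20–100 °C at 1 °C/min, Peltier-controlled. Tm taken as midpoint of hyperchromic double- to single-strand transition; ΔTm relative to DNA alone.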

[6] = target: T1, DNA topoisomerase 1 (Homo sapiens) (UniProt P11387); assay: Inhibition of human recombinant topoisomerase 1-mediated relaxation of supercoiled pUC19 by agarose gel electrophoresis
T1 sequence (whole entry): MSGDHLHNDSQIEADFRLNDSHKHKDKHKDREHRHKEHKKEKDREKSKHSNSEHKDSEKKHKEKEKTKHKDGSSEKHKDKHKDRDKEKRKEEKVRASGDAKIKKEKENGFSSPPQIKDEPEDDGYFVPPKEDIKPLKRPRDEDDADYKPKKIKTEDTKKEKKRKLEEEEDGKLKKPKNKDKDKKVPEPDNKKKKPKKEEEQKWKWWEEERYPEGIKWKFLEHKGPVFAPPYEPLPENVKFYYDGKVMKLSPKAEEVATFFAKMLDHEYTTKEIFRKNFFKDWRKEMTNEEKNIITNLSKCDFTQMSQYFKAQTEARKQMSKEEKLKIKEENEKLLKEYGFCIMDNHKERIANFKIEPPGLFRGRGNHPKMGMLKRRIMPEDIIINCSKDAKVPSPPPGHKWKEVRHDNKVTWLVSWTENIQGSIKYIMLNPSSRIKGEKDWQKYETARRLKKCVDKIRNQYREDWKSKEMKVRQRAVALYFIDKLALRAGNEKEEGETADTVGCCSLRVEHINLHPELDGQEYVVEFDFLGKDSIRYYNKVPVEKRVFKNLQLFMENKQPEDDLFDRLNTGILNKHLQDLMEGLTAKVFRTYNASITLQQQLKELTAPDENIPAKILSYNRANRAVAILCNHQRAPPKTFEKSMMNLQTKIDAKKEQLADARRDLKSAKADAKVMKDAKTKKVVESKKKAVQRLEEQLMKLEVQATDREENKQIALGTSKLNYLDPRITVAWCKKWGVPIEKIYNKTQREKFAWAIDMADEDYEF

[7] = target: T1, DNA topoisomerase 1 (Homo sapiens); assay: Inhibition of human recombinant topoisomerase 1-mediated relaxation of supercoiled pUC19 at 1 to 5 uM by agarose gel electrophoresis

Sequence of DNA topoisomerase 2-alpha (Homo sapiens) (P11388 whole entry): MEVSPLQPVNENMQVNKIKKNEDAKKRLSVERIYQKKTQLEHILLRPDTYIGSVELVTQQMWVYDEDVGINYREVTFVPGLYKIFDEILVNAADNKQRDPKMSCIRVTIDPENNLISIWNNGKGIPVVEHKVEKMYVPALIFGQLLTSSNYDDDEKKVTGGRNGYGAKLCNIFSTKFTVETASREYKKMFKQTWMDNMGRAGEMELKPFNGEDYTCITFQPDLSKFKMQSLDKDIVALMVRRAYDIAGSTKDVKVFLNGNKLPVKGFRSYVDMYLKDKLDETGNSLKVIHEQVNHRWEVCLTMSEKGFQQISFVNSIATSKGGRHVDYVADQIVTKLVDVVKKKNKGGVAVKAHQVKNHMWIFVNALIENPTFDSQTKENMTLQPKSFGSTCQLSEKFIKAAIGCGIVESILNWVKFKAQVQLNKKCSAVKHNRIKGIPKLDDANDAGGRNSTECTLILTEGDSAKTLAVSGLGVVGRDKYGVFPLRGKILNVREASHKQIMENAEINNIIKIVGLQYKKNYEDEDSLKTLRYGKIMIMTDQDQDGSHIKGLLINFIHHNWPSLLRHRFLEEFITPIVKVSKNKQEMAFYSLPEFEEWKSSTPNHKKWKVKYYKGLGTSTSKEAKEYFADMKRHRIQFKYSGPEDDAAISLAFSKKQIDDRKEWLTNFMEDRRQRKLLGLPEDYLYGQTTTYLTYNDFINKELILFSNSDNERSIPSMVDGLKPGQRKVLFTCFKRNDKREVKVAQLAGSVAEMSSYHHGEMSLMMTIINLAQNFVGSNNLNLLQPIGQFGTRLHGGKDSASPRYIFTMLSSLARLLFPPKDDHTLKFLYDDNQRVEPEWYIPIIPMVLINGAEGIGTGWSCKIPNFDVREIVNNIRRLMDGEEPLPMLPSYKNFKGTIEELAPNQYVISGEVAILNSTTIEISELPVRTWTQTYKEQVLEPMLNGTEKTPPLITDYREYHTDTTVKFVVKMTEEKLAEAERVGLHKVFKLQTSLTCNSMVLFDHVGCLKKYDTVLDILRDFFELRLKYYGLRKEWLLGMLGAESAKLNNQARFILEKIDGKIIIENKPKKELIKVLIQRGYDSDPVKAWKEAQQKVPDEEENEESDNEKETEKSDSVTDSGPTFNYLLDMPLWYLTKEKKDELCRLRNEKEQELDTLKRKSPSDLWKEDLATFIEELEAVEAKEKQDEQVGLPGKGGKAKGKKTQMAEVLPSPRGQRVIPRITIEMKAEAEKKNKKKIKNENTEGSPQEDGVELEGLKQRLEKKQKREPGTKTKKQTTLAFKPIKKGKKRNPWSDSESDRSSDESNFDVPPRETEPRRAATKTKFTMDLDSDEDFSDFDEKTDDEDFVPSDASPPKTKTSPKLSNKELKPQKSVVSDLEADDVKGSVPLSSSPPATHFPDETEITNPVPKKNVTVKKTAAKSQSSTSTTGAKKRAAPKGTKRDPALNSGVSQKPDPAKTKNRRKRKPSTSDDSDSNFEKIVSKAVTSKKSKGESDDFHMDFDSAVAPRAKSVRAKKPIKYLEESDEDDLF

| Compound | Activity (Calf thymus DNA [1]) | Activity [2] | Activity (Calf thymus DNA [3]) | Activity (Calf thymus DNA [4]) | ΔTm (Calf thymus DNA [5]) [°C] | Activity [6] | inhibition [7] | Activity [7] | pIC50 (L1210) |
| --- | --- | --- | --- | --- | --- | --- | --- | --- | --- |
| COc1cc2c(ccc3c4cc(OC)c(OC)cc4c[n+](C)c23)cc1O [FAGARONINE] | – | – | – | – | – | – | – | – | 5.18 |
| c1cnc2ccc3c4cc5c(cc4cnc3c2c1)OCO5 | – | – | – | – | – | – | – | – | 5.06 |
| COc1cc2cnc3c4cccnc4ccc3c2cc1OC | – | – | – | – | – | – | – | – | 5.15 |
| c1cc2c(ccc3c4cc5c(cc4cnc23)OCO5)cn1 | – | – | – | – | – | – | – | – | 5.36 |
| CCN(CC)CCNc1ccc2c(ccc3c4cc5c(cc4cnc23)OCO5)n1 | Active | Active | Active | – | 5 | Active | – | inactive | 5.76 |
| CCN(CC)CCCNc1ccc2c(ccc3c4cc5c(cc4cnc23)OCO5)n1 | Active | Active | Active | Active | 11 | – | – | – | 6.08 |
| COc1cc2cnc3c4ccncc4ccc3c2cc1OC | – | – | – | – | – | – | – | – | 5.18 |
| COc1cc2cnc3c4ccnc(Cl)c4ccc3c2cc1OC | – | – | – | – | – | – | – | – | 5.37 |

Further lines, with some results ahead:

| Activity (Calf thymus DNA [1]) | Activity [2] | Activity (Calf thymus DNA [3]) | Activity (Calf thymus DNA [4]) | ΔTm (Calf thymus DNA [5]) [°C] | Activity [6] | inhibition [7] | Activity [7] | Compound | pIC50 (L1210) |
| --- | --- | --- | --- | --- | --- | --- | --- | --- | --- |
| Active | Active | Active | Active | – | – | – | – | CN(C)CCCNc1ccc2c(ccc3c4cc5c(cc4cnc23)OCO5)n1 | 6.29 |
| – | Active | Active | – | 9 | – | – | – | COc1cc2cnc3c4ccnc(NCCN(C)C)c4ccc3c2cc1OC | 5.45 |
| Active | Active | Active | – | 12 | Active | inactive | – | COc1cc2cnc3c4ccc(NCCN(C)C)nc4ccc3c2cc1OC | 5.76 |
| Active | Active | Active | – | 0 | – | – | – | COc1cc2cnc3c4ccc(NCCCN(C)C)nc4ccc3c2cc1OC | 5.55 |
| Active | Active | Active | – | 4 | Active | – | inactive | CN(C)CCNc1ccc2c(ccc3c4cc5c(cc4cnc23)OCO5)n1 | 6.49 |
| – | Active | Active | – | 9 | – | – | – | CCN(CC)CCNc1nccc2c1ccc1c3cc(OC)c(OC)cc3cnc21 | 5.75 |
| – | Active | Active | Active | 14 | Active | – | inactive | CN(C)CCCNc1nccc2c1ccc1c3cc4c(cc3cnc21)OCO4 | 6.54 |
| – | Active | – | – | – | – | – | – | CCN(CC)CCCNc1nccc2c1ccc1c3cc(OC)c(OC)cc3cnc21 | 5.43 |
| Active | Active | Active | – | 5 | – | – | – | CCN(CC)CCNc1ccc2c(ccc3c4cc(OC)c(OC)cc4cnc23)n1 | 6.02 |
| – | Active | Active | – | – | – | – | – | COc1cc2cnc3c4ccnc(NCCCN(C)C)c4ccc3c2cc1OC | 5.74 |
| – | Active | Active | – | 7 | Active | – | inactive | CN(C)CCNc1nccc2c1ccc1c3cc4c(cc3cnc21)OCO4 | – |
| Active | Active | Active | – | – | – | – | – | CCN(CC)CCCNc1ccc2c(ccc3c4cc(OC)c(OC)cc4cnc23)n1 | 5.90 |
